# High-throughput results as filed in PubChem.
# Sampled rows, rich in hits. Any-hit rate of the full collection: about 1.5%.
# CCR6 antagonist: antagonists of human CCR6 receptor. CHO-K1 CCR6 PathHunter beta-arrestin, luminescence, CCL20-stimulated. P51684. 0.49% of 340,000 active. inhibition, % at 20 µM;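 active = compounds whose inhibition of the agonist-driven luminescence signal at 20 µM reaches about 50%, limit read from the data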;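 note: cells stimulated with CCL20 at 14 nM final; plate controls were DMSO with CCL20 for no effect and DMSO without agonist for full effect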
# APJ agonist: agonists of human APJ apelin receptor; 0.11% of 330,000 active; activation, % at 20 µM; CHO-K1 APJ PathHunter beta-arrestin, luminescence; 0% DMSO wells, 100% apelin; P35414;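 active = activation more than six SD over the plate average, tested at 20 µM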;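 note: 0% = DMSO alone and 100% = apelin-13 at 10 nM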
#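 Test system: CHO-K1 APJ beta-arrestin complementation cell line | Compound: Single test compound dose, 20 µM final, 1% DMSO | Incubation: Compound 90 min 25 °C, reagent 1 h | Measured by: beta-gal luminescence | Read-out basis: APJ–arrestin association signal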
# APJ antagonist: APJ receptor antagonism; P35414; CHO-K1 APJ beta-arrestin complementation, luminescence; inhibition, % at 20 µM; 0.32% of 330,000 active;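 active = inhibition above about 40% at 20 µM, limit read from the data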;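 note: cells challenged with 10 nM apelin-13 agonist together with compound; plate controls were apelin-13 plus DMSO wells for no effect and DMSO wells lacking apelin-13 for full effect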
# CXCR6 block: blocks human CXCR6 beta-arrestin recruitment. O00574. CHO-K1 PathHunter CXCR6 beta-arrestin, luminescence. inhibition, % at 20 µM. 0.36% of 360,000 active. AID 602244; in the data active = inhibition above about 34%, passing the limit was not always enough;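 note: antagonist mode with CXCL16 agonist at 10 nM final; 0% = 10 nM CXCL16 with DMSO and 100% = unstimulated wells without agonist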
# Target sequence (O00574 whole entry, looked up): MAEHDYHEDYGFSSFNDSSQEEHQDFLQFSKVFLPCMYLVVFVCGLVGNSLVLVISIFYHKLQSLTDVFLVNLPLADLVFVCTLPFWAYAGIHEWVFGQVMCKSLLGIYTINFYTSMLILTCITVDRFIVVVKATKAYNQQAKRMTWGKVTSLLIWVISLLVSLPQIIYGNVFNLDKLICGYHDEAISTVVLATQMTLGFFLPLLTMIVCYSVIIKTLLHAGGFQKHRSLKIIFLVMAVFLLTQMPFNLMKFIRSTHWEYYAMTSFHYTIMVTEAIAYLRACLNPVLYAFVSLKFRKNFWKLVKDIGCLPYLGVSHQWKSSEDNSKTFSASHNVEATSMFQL
# EBI2 block: antagonists of human EBI2 receptor; EBI2 beta-arrestin recruitment, luminescence, 7a,25-OHC stimulated; inhibition, % at 5 µM; 0.81% of 360,000 active; AID 651636; in the data active = inhibition above about 38%;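 note: enzyme fragment complementation signal reports receptor beta-arrestin coupling in cells; 0% = agonist plus DMSO wells and 100% = wells without agonist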
# CXCR6 confirm: CXCR6 antagonism confirmation, single concentration; shares compounds with CXCR6 block; CHO-K1 CXCR6 PathHunter beta-arrestin, luminescence; inhibition, % at 20 µM; 65% of 700 active;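 active = mean inhibition over four retests above 40%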;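 note: receptor stimulated with 10 nM CXCL16 agonist; beta-galactosidase fragment complementation upon beta-arrestin recruitment to receptor; plate controls were CXCL16 plus DMSO for no effect and DMSO without CXCL16 for full effect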
# EBI2 conf: EBI2 (human) antagonism, single concentration confirmation; shares compounds with EBI2 block; EBI2 beta-arrestin luminescence, 7a,25-OHC antagonism; inhibition, % at 5 µM; 29% of 2,400 active;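 active = inhibition of at least 50%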
# EBI2 ag: activates EBI2, counter-screen for EBI2 antagonists | EBI2-expressing cells, agonist mode, luminescence, 60 min; 0% vehicle, 100% 7α,25-dihydroxycholesterol control | shares compounds with EBI2 block | AID 652000 | 2,400 tested, under 10 active | activation, % at 5 µM;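 active = activation of at least 50%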
# bGal cs: inhibits E. coli beta-galactosidase, counter-screen for EBI2 antagonists; shares compounds with EBI2 block; purified beta-galactosidase, luminescent Galacton Star, 15 min; inhibition, % at 5 µM; 1% of 2,400 active; AID 652176;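 active = replicate-average signal at least 3 plate SD below neutral wells, shown as high inhibition, flagging enzyme-inhibiting false positives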;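 note: 0% = DMSO wells with enzyme and 100% = wells lacking enzyme; higher means stronger loss of beta-gal luminescence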
# Numbers without * were called inactive; nt = no result shown.
SMILES,CCR6 antagonist,APJ agonist,APJ antagonist,CXCR6 block,EBI2 block,EBI2 conf,EBI2 ag,bGal cs,others
CNC(=S)N/N=C/c1ccccc1Cl,13.2,-0.8,4.2,7.3,-3.2,nt,nt,nt,
CCC1NC(=O)c2cc3ccccc3cc2-n2c1nc1cc(C)cc(C)c1c2=O (stereo unspecified),nt,nt,nt,59.8*,85.6*,68.7*,-1.1,-10.8,CXCR6 confirm=7.0
CC(C)NC(=O)N1Cc2cc(C(=O)NC3CCCC3)nc(-c3cccc(-c4cccnc4)c3)c2[C@@H]1CCO,nt,nt,nt,-1.0,5.4,nt,nt,nt,
CCc1ccccc1OCC(=O)Nc1nc(-c2cccnc2)cs1,75.9*,-4.4,17.1,51.3*,-10.3,nt,nt,nt,CXCR6 confirm=64.1*
O=c1[nH]c(CN2CCN(S(=O)(=O)c3ccc4ccccc4c3)CC2)nc2ccccc12,9.8,-1.2,-5.5,-4.3,53.0*,24.9,3.5,5.2,
COC(=O)CNc1nc(Cl)nc(Nc2ccc(C)cc2)n1,4.1,-2.1,15.6,2.0,-1.0,nt,nt,nt,
Cc1cc(Cl)ccc1OCC(=O)N1CCCCC1,0.4,-8.6,12.7,0.8,8.0,nt,nt,nt,
CS(=O)(=O)c1ccc(C(=O)OCC(=O)N2CCN(CCC3CCCCC3)CC2)cc1[N+](=O)[O-],nt,nt,nt,54.2*,47.7*,53.7*,-1.1,-17.3,CXCR6 confirm=71.2*
O=C(NCc1ccc(Cl)cc1)c1ccc(N2CCCC2=O)cc1,-4.3,-3.7,-10.8,5.4,54.9*,25.1,-0.4,4.5,
Cc1cc(C(=O)N2CCN(Cc3ccc4c(c3)OCO4)CC2)on1,-1.2,-4.6,-4.5,0.9,-9.3,nt,nt,nt,
O=S(=O)(NC(=S)c1ccccc1)c1ccc(F)cc1,-8.6,-0.9,26.5,75.6*,1.0,nt,nt,nt,CXCR6 confirm=-0.2
Cc1ccc(NC(=O)c2ccc(NS(=O)(=O)c3c(C)noc3C)cc2)cc1C,13.1,2.4,7.6,-3.3,48.4*,12.4,3.2,-11.7,
CC(C)CCNc1nnnc2c1sc1nc(N3CCOCC3)c3c(c12)CC(C)(C)SC3,1.0,-2.4,11.8,10.0,51.9*,42.8,-1.7,-3.5,
O=S(=O)(c1cccs1)N1CCN(CCOc2ccc(Cl)cc2)CC1,12.4,-3.6,-1.2,-7.4,63.5*,45.4,1.4,4.6,
CCOC(=O)C1CCCN(C(=O)CCCn2c(=O)c3cccn3c3cccnc32)C1 (stereo unspecified),2.3,-1.9,-26.2,-5.6,0.8,nt,nt,nt,
CC(=O)Nc1ccc(Nc2nc(-c3sc(C)nc3C)cs2)cc1,4.9,5.1,-16.7,-4.1,1.0,nt,nt,nt,
Cc1cc(NC(=O)NN2CCOCC2)nn1-c1c(Cl)cc(Cl)cc1Cl,16.5,3.4,15.1,-1.8,1.9,nt,nt,nt,
O=C(/C=C/c1ccccc1)N1CCN(c2c(Cl)cccc2[N+](=O)[O-])CC1,14.9,-1.9,-2.1,-3.5,94.8*,91.1*,1.5,2.2,
COc1cccc(-n2cnc3sc(C)cc3c2=O)c1,5.8,2.1,-3.4,1.0,-4.2,nt,nt,nt,
COc1ccc(-n2c(Cc3cccn3C)nnc2SCC(=O)NCCc2ccccc2)cc1,12.1,-0.6,6.0,5.8,44.4*,36.2,-0.7,4.3,
CCOc1ccccc1N1CCN(C(=O)c2cc(S(=O)(=O)N(C)C)ccc2N2CCCC2)CC1,-9.9,-0.9,3.1,9.4,-4.2,nt,nt,nt,
Cc1ccc(S(=O)(=O)/N=C2\C=C(Nc3cccc(C(=O)O)c3)C(=O)c3ccccc32)cc1,22.9,-0.3,18.1,27.4,-2.3,nt,nt,nt,
O=C(COc1ccc(Br)cc1)N1CCc2ccccc2C1,17.4,1.8,2.0,4.2,58.3*,73.4*,-0.9,7.3,
COc1ccc(S(=O)(=O)N2CCN(C(=O)CCC3CCCC3)CC2)cc1,-1.6,7.5,3.2,1.4,3.0,nt,nt,nt,
